From ChEMBL document CHEMBL4024799, “Synthesis and Biological Characterization of Aryl Uracil Inhibitors of Hepatitis C Virus NS5B Polymerase: Discovery of ABT-072, a trans-Stilbene Analog with Good Oral Bioavailability” (J Med Chem, 2018)
Converted amounts (≈) assume the structure as drawn. The source made the active and inactive calls. No cut-off for these calls is given here.

Columns and labels:
[1] = Plasma clearance in dog at 2.5 mg/kg, iv; format: ADME, organism-based, Canis lupus familiaris
[2] = tested on: Hepatitis C virus; test: Antiviral activity against HCV genotype 1a H77 infected in human HuH7 cells harboring HCV subgenomic bicistronic replicon after 3 days by luciferase reporter gene assay; format: functional, cell-based, Hepacivirus hominis; conditions: genotype 1a H77, Huh-7, 72 h
Outline: (§1)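 Subgenomic genotype 1a (H77) or 1b (Con1) replicons carrying firefly luciferase, transfected into Huh-7 cells. Replication inhibition was read as luciferase level in cell lysate on a luminometer and reported as EC50. Runs were done without human plasma or with 40% human plasma added, to assess inhibitor–protein binding.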

[3] = Cmax in Sprague-Dawley rat at 30 mg/kg, po; format: ADME, organism-based; design: dose 30 mg/kg, route oral; conditions: in vivo
Outline: (§2)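 Sprague-Dawley rats, n = 3 per experiment; solution in DMSO:PEG400 (1:9, v/v) given IV or oral; 5 mg/kg for both routes, and 30 mg/kg oral; plasma t1/2, Vss, clearance, Cmax, AUC and F% determined.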

[4] = Cmax in Sprague-Dawley rat at 5 mg/kg, po; format: ADME, organism-based; design: dose 5 mg/kg, route oral; conditions: in vivo; outline: as §2
[5] = Ratio of drug level in dog liver to plasma at 2.5 mg/kg, po after 12 hrs; format: ADME, organism-based, Canis lupus familiaris
[6] = Half life in dog at 2.5 mg/kg, iv; format: ADME, organism-based, Canis lupus familiaris; conditions: in vivo
[7] = Terminal half life in human at 320 mg administered as single dose; format: ADME; conditions: in vivo, read-out: beta t1/2 (converted)
Outline: (§3)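 Single oral doses of 80, 160 or 320 mg in healthy subjects; plasma concentration-time profiles reported as mean (+SD); Cmax and terminal phase half-life derived.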

[8] = Aqueous solubility of the compound at pH 7.2; format: physicochemical; conditions: buffer, read-out: solubility
[9] = Half life in dog at 30 mg/kg, po; format: ADME, organism-based, Canis lupus familiaris; conditions: in vivo
[10] = Ratio of drug level in Sprague-Dawley rat liver to plasma at 5 mg/kg, po after 24 hrs; format: ADME, organism-based
Outline: (§4)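 Male/female not given; Sprague-Dawley rats, n = 3 per experiment, single 5 mg/kg oral dose given as a solution in DMSO:PEG400 (1:9, v/v). Drug concentrations measured in liver tissue and plasma at 12 h and 24 h post-dose; value reported as the liver-to-plasma concentration ratio.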

[11] = Oral bioavailability in Sprague-Dawley rat at 30 mg/kg; format: ADME, organism-based; conditions: in vivo; outline: as §2
[12] = Half life in dog at 2.5 mg/kg, po; format: ADME, organism-based, Canis lupus familiaris; conditions: in vivo
[13] = tested on: Hepatitis C virus; test: Antiviral activity against HCV genotype 1a H77 infected in human HuH7 cells harboring HCV subgenomic bicistronic replicon after 3 days in presence of 40% human plasma by luciferase reporter gene assay; format: functional, cell-based, Hepacivirus hominis; conditions: genotype 1a H77, Huh-7, 72 h; outline: as §1
[14] = Terminal half life in human at 80 mg administered as single dose; format: ADME; conditions: in vivo, read-out: beta t1/2 (converted); outline: as §3
[15] = tested on: Canis familiaris; test: AUC in dog at 2.5 mg/kg, iv; format: ADME, organism-based, Canis lupus familiaris; conditions: in vivo
[16] = Inhibition of HCV genotype 3a NS5B RNA dependent RNA polymerase assessed as reduction in [3H]UTP incorporation in to RNA preincubated for 15 mins followed by [3H]UTP addition measured after 3 hrs by microbeta scintillation counting method; design: species or system Hepatitis C virus subtype 3a
[17] = tested on: Canis familiaris; test: AUC in dog at 2.5 mg/kg, po; format: ADME, organism-based, Canis lupus familiaris; conditions: in vivo
[18] = tested on: Hepatitis C virus (isolate H77); test: Inhibition of HCV genotype 1a H77 NS5B RNA dependent RNA polymerase M414T mutant assessed as reduction in [3H]UTP incorporation in to RNA preincubated for 15 mins followed by [3H]UTP addition measured after 3 hrs by microbeta scintillation counting method
Outline: (§5)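 Standard NS5B polymerase inhibition assay using genotype 1a (H77) or 1b (BK) enzyme. RNA product formation was measured as ³H-UTP incorporated into RNA, read by scintillation counting. IC50 was calculated with a standard IC50 equation.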

[19] = AUC (0 to 24 hrs) in human infected with HCV genotype 1 at 160 mg administered once daily for 2 days; format: ADME; design: time < 24 hr, dose 160 mg; conditions: in vivo
Outline: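 HCV GT1-infected patients (N=4) given 160 mg once daily for 2 days; plasma Cmax, AUC and t1/2 determined.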

[20] = tested on: Hepatitis C virus (isolate BK); test: Inhibition of HCV genotype 1b BK NS5B RNA dependent RNA polymerase M414T mutant assessed as reduction in [3H]UTP incorporation in to RNA preincubated for 15 mins followed by [3H]UTP addition measured after 3 hrs by microbeta scintillation counting method; outline: as §5
[21] = AUC (infinity) in human at 320 mg administered as single dose; format: ADME; design: dose 320 mg, time infinity; conditions: in vivo; outline: as §3
[22] = Half life in Sprague-Dawley rat at 30 mg/kg, po; format: ADME, organism-based; conditions: in vivo; outline: as §2
[23] = Cmax in dog at 2.5 mg/kg, po; format: ADME, organism-based, Canis lupus familiaris; design: dose 2.5 mg/kg, route oral; conditions: in vivo
[24] = tested on: Hepatitis C virus (isolate BK); test: Inhibition of HCV genotype 1b BK NS5B RNA dependent RNA polymerase Y448H mutant assessed as reduction in [3H]UTP incorporation in to RNA preincubated for 15 mins followed by [3H]UTP addition measured after 3 hrs by microbeta scintillation counting method; outline: as §5
[25] = Half life in Sprague-Dawley rat at 5 mg/kg, iv; format: ADME, organism-based; conditions: in vivo; outline: as §2
[26] = tested on: Rattus norvegicus; test: AUC in Sprague-Dawley rat at 30 mg/kg, po; format: ADME, organism-based; conditions: in vivo; outline: as §2
[27] = Oral bioavailability in Sprague-Dawley rat at 5 mg/kg; format: ADME, organism-based; conditions: in vivo; outline: as §2
[28] = Plasma clearance in Sprague-Dawley rat at 5 mg/kg, iv; format: ADME, organism-based; outline: as §2
[29] = Tmax in human at 320 mg administered as single dose; format: ADME; conditions: in vivo
[30] = Ratio of drug level in Sprague-Dawley rat liver to plasma at 5 mg/kg, po after 12 hrs; format: ADME, organism-based; outline: as §4
[31] = Cmax in human at 320 mg administered as single dose; format: ADME; design: dose 320 mg; conditions: in vivo; outline: as §3
[32] = Cmax in human at 160 mg administered as single dose; format: ADME; design: dose 160 mg; conditions: in vivo; outline: as §3
[33] = tested on: Hepatitis C virus; test: Antiviral activity against HCV genotype 1 infected in human assessed as sustained virologic response at 400 mg administered once daily in combination with ABT-450/r and ribavirin; format: functional, Hepacivirus hominis
Outline: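 GT1-infected adults given 400 mg once daily together with ABT-450/ritonavir and ribavirin; sustained virologic response assessed 24 weeks after treatment.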

[34] = tested on: Hepatitis C virus; test: Antiviral activity against HCV genotype 1b Con1 infected in human HuH7 cells harboring HCV subgenomic bicistronic replicon after 3 days by luciferase reporter gene assay; format: functional, cell-based, Hepacivirus hominis; conditions: genotype 1b Con1, Huh-7, 72 h; outline: as §1
[35] = tested on: Rattus norvegicus; test: AUC in Sprague-Dawley rat at 5 mg/kg, iv; format: ADME, organism-based; conditions: in vivo; outline: as §2
[36] = tested on: Plasma; test: Drug level in po dosed dog plasma up to 24 hrs; format: ADME, organism-based, Canis lupus familiaris; conditions: in vivo
Outline: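 Dogs given oral doses; liver tissue and plasma drug levels measured at 12 and 24 h; liver:plasma ratio calculated.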

[37] = tested on: Plasma; test: Drug uptake in human plasma administered as single dose; format: ADME, cell-free
[38] = Oral bioavailability in dog at 30 mg/kg; format: ADME, organism-based, Canis lupus familiaris; conditions: in vivo
[39] = AUC in Sprague-Dawley rat at 5 mg/kg, po; format: ADME, organism-based; conditions: in vivo; outline: as §2
[40] = Tmax in human at 160 mg administered as single dose; format: ADME; conditions: in vivo
[41] = Oral bioavailability in dog at 2.5 mg/kg; format: ADME, organism-based, Canis lupus familiaris; conditions: in vivo
[42] = tested on: Hepatitis C virus (isolate H77); test: Inhibition of HCV genotype 1a H77 NS5B RNA dependent RNA polymerase C316H mutant assessed as reduction in [3H]UTP incorporation in to RNA preincubated for 15 mins followed by [3H]UTP addition measured after 3 hrs by microbeta scintillation counting method; outline: as §5

Q: With COc1c(/C=C/c2ccc(NS(C)(=O)=O)cc2)cc(-n2ccc(=O)[nH]c2=O)cc1C(C)(C)C [ABT-072] as the molecule, how does the clearance [1] read?
A: 2.5 mL/min/kg

Q: What about the EC50 [2] of the same molecule?
A: 0.0011 µM

Q: What about the Cmax [3] of the same molecule?
A: 2000 ng/mL

Q: What about the Cmax [4] of the same molecule?
A: 280 ng/mL

Q: And the Kp at 12 h [5]?
A: 11

Q: What about the half-life [6] of the same molecule?
A: 5.5 h

Q: What about the half-life [7] of the same molecule?
A: 7.01 h

Q: What about the solubility [8] of the same molecule?
A: 20.7 µM (≈ 9.72 µg/mL)

Q: What about the half-life [9] of the same molecule?
A: 9.6 h

Q: What about the Kp at 24 h [10] of the same molecule?
A: 46

Q: What about the bioavailability [11] of the same molecule?
A: 63%

Q: And the half-life [12]?
A: 5.4 h

Q: And the EC50 [13]?
A: 0.019 µM

Q: And the half-life [14]?
A: 8.17 h

Q: What about the AUC [15] of the same molecule?
A: 16800 ng·h/mL

Q: And the IC50 [16]?
A: 3 µM

Q: And the AUC [17]?
A: 14400 ng·h/mL

Q: And the inhibition [18]?
A: inactive

Q: What about the AUC at 24 h [19] of the same molecule?
A: 4180 ng·h/mL

Q: What about the inhibition [20] of the same molecule?
A: inactive

Q: What about the AUC(0-inf) [21] of the same molecule?
A: 7200 ng·h/mL

Q: What about the half-life [22] of the same molecule?
A: 3.5 h

Q: What about the Cmax [23] of the same molecule?
A: 880 ng/mL

Q: What about the inhibition [24] of the same molecule?
A: inactive

Q: And the half-life [25]?
A: 2.9 h

Q: And the AUC [26]?
A: 21600 ng·h/mL

Q: And the bioavailability [27]?
A: 44%

Q: What about the clearance [28] of the same molecule?
A: 15 mL/min/kg

Q: What about the Tmax [29] of the same molecule?
A: 8.8 h

Q: What about the Kp at 12 h [30] of the same molecule?
A: 71

Q: What about the Cmax [31] of the same molecule?
A: 486 ng/mL

Q: What about the Cmax [32] of the same molecule?
A: 303 ng/mL

Q: What about the Activity [33] of the same molecule?
A: 91%

Q: What about the EC50 [34] of the same molecule?
A: 0.0003 µM

Q: And the AUC [35]?
A: 5730 ng·h/mL

Q: What about the Drug uptake [36] of the same molecule?
A: Dose-dependent effect

Q: What about the Drug uptake [37] of the same molecule?
A: Dose-dependent effect

Q: And the bioavailability [38]?
A: 61%

Q: And the AUC [39]?
A: 2520 ng·h/mL

Q: And the Tmax [40]?
A: 6.8 h

Q: And the bioavailability [41]?
A: 86%

Q: What about the inhibition [42] of the same molecule?
A: inactive
